# In paper PMC8481180 (Clinical Drug Investigation, 2021):
# “Also recorded” adds a separate entry of the source. Where two headings read alike, the source gives them in different places.
# Assays:
# [1] = type: in vivo, human; conditions: for Tmax: median (range)
# Summary of the method: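 Oral suspension given fasted (10 h overnight), 6 subjects per dose. Blood (2 mL, K₂-EDTA) was taken pre-dose and 0.5–48 h after the first and Day-10 doses. Day-10 urine was collected pre-dose and over 0–3, 3–6, 6–12 and 12–24 h. Analysis used validated methods and non-compartmental methods with actual sampling times. AUC was by log-linear trapezoidal rule.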
# [2] = Pharmacokinetics in healthy non-Japanese subjects; type: in vivo, human; conditions: for AUCτ, non-Japanese geometric mean, body weight normalized to 70 kg: Day 10
# [3] = Comparison of pharmacokinetics, Japanese versus non-Japanese subjects; type: in vivo, human; conditions: Day 10
# Summary of the method: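 Day-10 Japanese multiple-dose pharmacokinetic parameters were compared with a prior Phase I non-Japanese study (MAD part). Parameters were log-transformed to give geometric mean ratios with 90% confidence intervals. Cmax and AUCτ were also normalised to 70 kg body weight. Six subjects per cohort.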
# [4] = tested on: LTE4 in urine; assay: Creatine-normalized urine LTE4 quantification; type: in vivo, human
# Summary of the method: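 Urinary LTE₄ was normalised to creatinine. On Days 1 and 10, samples were a pre-dose spot, pooled 0–3, 3–6, 6–9 and 9–12 h collections, and spots at 24 and 36 h. Only pre-dose spots were taken on Days 3–9. Inhibition was related to plasma exposure after oral doses of 60–600 mg.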
# [5] = Clinical safety and tolerability in healthy Japanese subjects; type: in vivo, human
# Summary of the method: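 Randomised, placebo-controlled: four cohorts of 8 (6 active, 2 placebo) received an oral amorphous suspension once on Day 1, then once daily on Days 3–10, fasted. Assessments were adverse events, vital signs, ECG, telemetry and routine clinical laboratory tests. They were taken before and at scheduled times after dosing and at follow-up 7–10 days after the final dose.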
# [6] = cited from earlier work
# [7] = SMAD study, fasting and fed healthy volunteers; cited from earlier work
# [8] = Japanese, 60 mg OD, Day 1, geometric mean (CV%)
# [9] = Japanese, 60 mg OD, Day 10, geometric mean (CV%)
# [10] = Japanese, 180 mg OD, Day 1, geometric mean (CV%)
# [11] = Japanese, 180 mg OD, Day 10, geometric mean (CV%)
# [12] = Japanese, 360 mg OD, Day 1, geometric mean (CV%)
# [13] = Japanese, 360 mg OD, Day 10, geometric mean (CV%)
# [14] = Japanese, 600 mg OD, Day 1, geometric mean (CV%)
# [15] = Japanese, 600 mg OD, Day 10, geometric mean (CV%)
smiles,measurement,setting,value
Cc1cc(-c2ccc(C(=O)[C@@H]3CCCC[C@H]3C(=O)Nc3cnn4c3C(=O)NCC4)cc2)n[nH]1 [AZD5718],"AUCτ, Japanese geometric mean, body weight normalized to 70 kg","[1]; 60 mg, Day 10",1056.0 nmol·h/L
same,"AUCτ, Japanese geometric mean, body weight normalized to 70 kg","[1]; 180 mg, Day 10",5896.7 nmol·h/L
same,"AUCτ, Japanese geometric mean, body weight normalized to 70 kg","[1]; 360 mg, Day 10","14,981.4 nmol∙h/L"
same,"AUCτ, Japanese geometric mean, body weight normalized to 70 kg","[1]; 600 mg, Day 10","25,893.0 nmol∙h/L"
same,Cmax,"[1]; Japanese, 60 mg OD oral suspension, Day 1, geometric mean (CV%), n = 6",140 nM
same,AUCτ,[1]; [8],862.9 (35.8) nmol∙h/L
same,CL/F,[1]; [8],142.1 (33.5) L/h
same,t½,[1]; [8],10.1 (44.0) h
same,Tmax,"[1]; Japanese, 60 mg OD, Day 1","1.0 (1.0, 3.0) h"
same,AUCτ,[1]; [9],1140.5 (25.5) nmol∙h/L
same,CL/F,[1]; [9],117.8 (25.5) L/h
same,CLR,[1]; [9],0.8 (22.5) L/h
same,Cmax,[1]; [9],159 nM
same,t½,[1]; [9],12.8 (47.0) h
same,Tmax,"[1]; Japanese, 60 mg OD, Day 10","2.0 (1.0, 3.0) h"
same,AUCτ,[1]; [10],4739.4 (33.3) nmol∙h/L
same,CL/F,[1]; [10],82.2 (35.8) L/h
same,Cmax,[1]; [10],1280 nM
same,t½,[1]; [10],8.5 (47.9) h
same,Tmax,"[1]; Japanese, 180 mg OD, Day 1","1.0 (0.5, 2.0) h"
same,AUCτ,[1]; [11],6724.5 (32.0) nmol∙h/L
same,CL/F,[1]; [11],60.0 (32.0) L/h
same,CLR,[1]; [11],0.8 (38.4) L/h
same,Cmax,[1]; [11],1570 nM
same,t½,[1]; [11],8.6 (23.6) h
same,Tmax,"[1]; Japanese, 180 mg OD, Day 10","1.5 (1.0, 2.0) h"
same,AUCτ,[1]; [12],8971.1 (47.6) nmol∙h/L
same,CL/F,[1]; [12],84.3 (51.7) L/h
same,Cmax,[1]; [12],2200 nM
same,t½,[1]; [12],15.0 (100.5) h
same,Tmax,"[1]; Japanese, 360 mg OD, Day 1","1.0 (1.0, 2.1) h"
same,AUCτ,[1]; [13],"15,847.3 (47.8) nmol∙h/L"
same,CL/F,[1]; [13],50.9 (47.8) L/h
same,CLR,[1]; [13],0.9 (21.0) L/h
same,Cmax,[1]; [13],3460 nM
same,t½,[1]; [13],10.5 (29.1) h
same,Tmax,"[1]; Japanese, 360 mg OD, Day 10","2.0 (1.0, 3.0) h"
same,AUCτ,[1]; [14],"17,592.6 (39.9) nmol∙h/L"
same,CL/F,[1]; [14],74.1 (40.0) L/h
same,Cmax,[1]; [14],5180 nM
same,t½,[1]; [14],7.4 (25.5) h
same,Tmax,"[1]; Japanese, 600 mg OD, Day 1","1.0 (1.0, 2.0) h"
same,AUCτ,[1]; [15],"27,349.3 (48.8) nmol∙h/L"
same,CL/F,[1]; [15],49.1 (48.8) L/h
same,CLR,[1]; [15],0.8 (16.8) L/h
same,Cmax,[1]; [15],6150 nM
same,t½,[1]; [15],8.5 (35.1) h
same,Tmax,"[1]; Japanese, 600 mg OD, Day 10","1.0 (1.0, 2.0) h"
same,Tmax (median) across doses,"[1]; Japanese, 60–600 mg oral, fasted",1 to 2 h
same,accumulation in AUCτ,"[1]; Japanese, Day 10 versus Day 1, all doses",32–77%
same,time to steady-state plasma concentrations,"[1]; Japanese, once-daily dosing",3 to 4 days
same,Cmax,"[1]; read-out: Cmax, Japanese geometric mean, body weight normalized to 70 kg, 60 mg, Day 10",147 nM
same,Cmax,"[1]; read-out: Cmax, Japanese geometric mean, body weight normalized to 70 kg, 180 mg, Day 10",1370 nM
same,Cmax,"[1]; read-out: Cmax, Japanese geometric mean, body weight normalized to 70 kg, 360 mg, Day 10",3270 nM
same,Cmax,"[1]; read-out: Cmax, Japanese geometric mean, body weight normalized to 70 kg, 600 mg, Day 10",5820 nM
same,"AUCτ, non-Japanese geometric mean, body weight normalized to 70 kg",[2]; 60 mg,1464.7 nmol·h/L
same,"AUCτ, non-Japanese geometric mean, body weight normalized to 70 kg",[2]; 180 mg,5837.1 nmol·h/L
same,"AUCτ, non-Japanese geometric mean, body weight normalized to 70 kg",[2]; 360 mg,"14,647.6 nmol∙h/L"
same,"AUCτ, non-Japanese geometric mean, body weight normalized to 70 kg",[2]; 600 mg,"24,956.5 nmol∙h/L"
same,Cmax,"[2]; read-out: Cmax, non-Japanese geometric mean, body weight normalized to 70 kg, 60 mg, Day 10",232 nM
same,Cmax,"[2]; read-out: Cmax, non-Japanese geometric mean, body weight normalized to 70 kg, 180 mg, Day 10",1420 nM
same,Cmax,"[2]; read-out: Cmax, non-Japanese geometric mean, body weight normalized to 70 kg, 360 mg, Day 10",3680 nM
same,Cmax,"[2]; read-out: Cmax, non-Japanese geometric mean, body weight normalized to 70 kg, 600 mg, Day 10",6130 nM
same,"AUCτ GMR Japanese versus non-Japanese, % (90% CI)",[3]; 60 mg,82 (63–108) %
same,"AUCτ GMR Japanese versus non-Japanese, % (90% CI), body weight normalized to 70 kg",[3]; 60 mg,72 (55–95) %
same,"Cmax GMR Japanese versus non-Japanese, % (90% CI)",[3]; 60 mg,72 (54–97) %
same,"Cmax GMR Japanese versus non-Japanese, % (90% CI), body weight normalized to 70 kg",[3]; 60 mg,63 (48–84) %
same,"AUCτ GMR Japanese versus non-Japanese, % (90% CI)",[3]; 180 mg,131 (88–196) %
same,"AUCτ GMR Japanese versus non-Japanese, % (90% CI), body weight normalized to 70 kg",[3]; 180 mg,101 (71–144) %
same,"Cmax GMR Japanese versus non-Japanese, % (90% CI)",[3]; 180 mg,126 (82–195) %
same,"Cmax GMR Japanese versus non-Japanese, % (90% CI), body weight normalized to 70 kg",[3]; 180 mg,97 (65–145) %
same,"AUCτ GMR Japanese versus non-Japanese, % (90% CI)",[3]; 360 mg,124 (83–186) %
same,"AUCτ GMR Japanese versus non-Japanese, % (90% CI), body weight normalized to 70 kg",[3]; 360 mg,102 (70–149) %
same,"Cmax GMR Japanese versus non-Japanese, % (90% CI)",[3]; 360 mg,108 (72–162) %
same,"Cmax GMR Japanese versus non-Japanese, % (90% CI), body weight normalized to 70 kg",[3]; 360 mg,89 (60–131) %
same,"AUCτ GMR Japanese versus non-Japanese, % (90% CI)",[3]; 600 mg,118 (73–190) %
same,"AUCτ GMR Japanese versus non-Japanese, % (90% CI), body weight normalized to 70 kg",[3]; 600 mg,104 (69–156) %
same,"Cmax GMR Japanese versus non-Japanese, % (90% CI)",[3]; 600 mg,108 (66–178) %
same,"Cmax GMR Japanese versus non-Japanese, % (90% CI), body weight normalized to 70 kg",[3]; 600 mg,95 (64–142) %
same,time at which level of full LTE4 inhibition achieved,"[4]; Japanese, after the first dose, all doses",8 h
same,sustained reduction in LTE4 in urine,"[4]; Japanese, all doses",above 80%
same,inhibition of LTE4 in urine after the first dose,"[4]; Japanese, all doses (60–600 mg)",> 80%
same,time of maximum reduction in LTE4 in urine post-dose,"[4]; after first dose, both Japanese and non-Japanese subjects",≤ 12 h
same,urinary LTE4 inhibition versus AZD5718 exposure,"[4]; single and multiple doses, at plasma concentrations in the lower nM range",> 80%
same,serious adverse events,"[5]; Japanese, 60, 180, 360, 600 mg",No serious AEs
same,"vital signs, ECG, telemetry, laboratory results","[5]; Japanese, all doses",no clinically significant trends
same,tolerability,"[5]; Japanese, single and multiple oral doses 60, 180, 360, 600 mg","No clinically relevant safety and tolerability findings; also recorded: safe, well tolerated"
same,time to steady-state levels,"[6]; SMAD study, once-daily dosing",2 to 3 days
same,terminal half-life,[6]; SMAD study,10 h
same,"AUCτ, non-Japanese geometric mean","[6]; non-Japanese, 60 mg multiple dosing, Day 10",1386.3 nmol·h/L
same,"AUCτ, non-Japanese geometric mean","[6]; non-Japanese, 180 mg multiple dosing, Day 10",5128.4 nmol·h/L
same,"AUCτ, non-Japanese geometric mean","[6]; non-Japanese, 360 mg multiple dosing, Day 10","12,764.7 nmol∙h/L"
same,"AUCτ, non-Japanese geometric mean","[6]; non-Japanese, 600 mg multiple dosing, Day 10","23,175.0 nmol∙h/L"
same,Cmax,"[6]; read-out: Cmax, non-Japanese geometric mean, non-Japanese, 60 mg multiple dosing, Day 10",220 nM
same,tolerability,[7],well tolerated
